A word on the MIC: it is the lowest concentration that inhibits growth of the organism. Usually MIC90 stands for an inhibitory concentration at the 90% level, which refers to growth in some studies and to a panel of isolates in others. Low values mean greater potency, high ones weaker potency.

This is an account of results in ChEMBL document CHEMBL1275452, “Epidemiological cutoffs and cross-resistance to azole drugs in Aspergillus fumigatus” (2008).

Values after ≈ are worked out from the molar mass of the structure shown.

Holding throughout (format): functional
Assay [1] deals with Aspergillus fumigatus. The assay is described as follows: Antimicrobial activity against azole-resistant Aspergillus fumigatus harboring Tandem repeat-L98H (TR) mutation in cyp51A gene after 48 hrs by microdilution method. A digest of the protocol:
(§1)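 EUCAST broth microdilution in RPMI 1640 supplemented to 2% glucose. Inoculum 2 × 105 to 5 × 10^5 CFU/ml, spores counted in a hematocytometer. MIC read at 48 h as the concentration giving complete inhibition of visual growth. Strains with itraconazole MICs of ≥8 mg/liter were tested at least twice on different days (2 to 11 times). Values are geometric means of MICs. QC strain ATCC 204305 was included.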

The test system of assay [2] is Aspergillus fumigatus. The assay is described as follows: Antimicrobial activity against azole-resistant Aspergillus fumigatus harboring G54V, G54E, G54R and G54W mutation in cyp51A gene after 48 hrs by microdilution method. A digest of the protocol:
as §1
(In general: In broth dilution the organism is exposed to a series of concentrations in liquid medium.)

Assay [3] concerns Aspergillus fumigatus. The assay is described as follows: Antimicrobial activity against azole-susceptible Aspergillus fumigatus after 48 hrs by microdilution method. A digest of the protocol:
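EUCAST broth microdilution on clinical isolates, RPMI 1640 with glucose to 2%. Inoculum 2 × 105 to 5 × 10^5 CFU/ml, counted as spores in a hematocytometer. MIC read at 48 h as the lowest concentration giving complete inhibition of visual growth. Strains with itraconazole MIC ≤1 mg/liter tested once, some at least twice. Values summarised as geometric means; QC strain ATCC 204305 run alongside.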

Assay [4] has as its system Aspergillus fumigatus. The assay is described as follows: Antimicrobial activity against azole-resistant Aspergillus fumigatus harboring M220V, M220K, M220T and M220I mutation in cyp51A gene after 48 hrs by microdilution method. A digest of the protocol:
as §1

`CCC(C)n1ncn(-c2ccc(N3CCN(c4ccc(OCC5COC(Cn6cncn6)(c6ccc(Cl)cc6Cl)O5)cc4)CC3)cc2)c1=O` (stereo not given) [ITRACONAZOLE]: the MIC turned out to be 16 µg/mL (≈ 22.7 µM) against Aspergillus fumigatus [1], 16 µg/mL (≈ 22.7 µM) with Aspergillus fumigatus [2], 0.32 µg/mL (≈ 0.453 µM) against Aspergillus fumigatus [3] and 16 µg/mL (≈ 22.7 µM) in the assay on Aspergillus fumigatus [4]. The same compound showed an MIC90 in the assay with Aspergillus fumigatus [3] of 0.5 µg/mL (≈ 0.709 µM).

As for `CC[C@@H]([C@H](C)O)n1ncn(-c2ccc(N3CCN(c4ccc(OC[C@@H]5CO[C@@](Cn6cncn6)(c6ccc(F)cc6F)C5)cc4)CC3)cc2)c1=O` [POSACONAZOLE], the minimum inhibitory concentration (MIC) in the assay on Aspergillus fumigatus [1] is 0.68 µg/mL (≈ 0.97 µM); in the assay with Aspergillus fumigatus [2], 1.6 µg/mL (≈ 2.28 µM); with Aspergillus fumigatus [3] it was 0.08 µg/mL (≈ 0.114 µM); against Aspergillus fumigatus [4] it was 0.65 µg/mL (≈ 0.928 µM). Besides, the MIC90 against Aspergillus fumigatus [3] came out at 0.125 µg/mL (≈ 0.178 µM).

As to `C[C@@H](c1nc(-c2ccc(C#N)cc2)cs1)[C@](O)(Cn1cncn1)c1ccc(F)cc1F` [RAVUCONAZOLE], the MIC in the assay with Aspergillus fumigatus [1] turned out to be 6.8 µg/mL (≈ 15.5 µM); with Aspergillus fumigatus [2], 0.32 µg/mL (≈ 0.731 µM); in the assay on Aspergillus fumigatus [3], 0.6 µg/mL (≈ 1.37 µM); against Aspergillus fumigatus [4], 1.85 µg/mL (≈ 4.23 µM). This compound had an MIC90 against Aspergillus fumigatus [3] of 1 µg/mL (≈ 2.29 µM).

Consider `C[C@@H](c1ncncc1F)[C@](O)(Cn1cncn1)c1ccc(F)cc1F` [VORICONAZOLE], for which the MIC in the assay on Aspergillus fumigatus [1] turned out to be 3.7 µg/mL (≈ 10.6 µM); in the assay with Aspergillus fumigatus [2], 0.42 µg/mL (≈ 1.2 µM); in the assay with Aspergillus fumigatus [3], 0.53 µg/mL (≈ 1.52 µM); in the assay with Aspergillus fumigatus [4], 1 µg/mL (≈ 2.86 µM). For the same compound, in the assay with Aspergillus fumigatus [3], the MIC90 was 1 µg/mL (≈ 2.86 µM).
